Results on 1 compound are retold here after ChEMBL document CHEMBL1629645 (Antimicrob Agents Chemother, 2009).

Converted amounts (≈) assume the structure as drawn. The source made the active and inactive calls. The rule behind the calls is not given here.

Series [1] relates to Staphylococcus aureus. Nature of the series: Antibacterial activity against 1 x10'6 to 5 x10^6 CFU/ml methicillin-resistant Staphylococcus aureus ATCC 43300 assessed as log decrease in bacterial count at 4 times MIC after 6 hrs by time kill study. The class given is functional. An outline of the steps:
(§1)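 MRSA inoculum of 1 × 10^6 to 5 × 10^6 CFU/ml in 10 ml Mueller-Hinton broth. Drug at 1× and 4× MIC; drug-free growth control. Incubated at 37°C. Aliquots plated on Mueller-Hinton agar at 0, 6 and 24 h. Quantification limit 200 CFU/ml. Mean log10 CFU/ml reduction ± SD.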

Series [2] relates to Staphylococcus aureus. Put plainly: Antibacterial activity against 1 x10'6 to 5 x10^6 CFU/ml methicillin-resistant Staphylococcus aureus ATCC 43300 assessed as percent resistant isolates at MIC after 24 hrs by time kill study. The class given is functional.
For series [3], the system named is Staphylococcus aureus. Nature of the series: Antibacterial activity against methicillin-resistant Staphylococcus aureus ATCC 43300 infected in Albino guiena pig assessed as no. of culture-negative cage fluid samples at 12.5 mg/kg measured on day 10 postinfection. The format is functional. Summed up:
(§2)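 Same guinea pig cage infection and intraperitoneal 4-day, twice-daily regimen. Cage fluid cultured on day 4 and day 10. Result is the number of cage fluid samples without detectable MRSA growth over the total cages per group.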

In series [4] the test system is Staphylococcus aureus. Put plainly: Antibacterial activity against methicillin-resistant Staphylococcus aureus ATCC 43300 infected in Albino guiena pig assessed as no. of culture-negative cage fluid samples at 12.5 mg/kg measured on day 4 postinfection. The format is functional. An outline of the steps: as §2
Series [5] in a line: AUC (0 to 24 hrs) in cage fluid of Albino guiena pig at 12.5 mg/kg, ip. The class given is ADME, organism-based, Cavia porcellus. Also noted: time < 24 hr, dose 12.5 mg/kg, route intraperitoneal. Particulars: guinea pig.
Series [6] is described as follows: Cmin in cage fluid of Albino guiena pig at 12.5 mg/kg, ip after 12 hrs. The format is ADME, organism-based, Cavia porcellus. Also noted: dose 12.5 mg/kg, route intraperitoneal. To be noted: guinea pig, read-out: Cmin.
The test system of series [7] is Staphylococcus aureus. Put plainly: Antibacterial activity against methicillin-resistant Staphylococcus aureus ATCC 43300 during logarithmic growth phase by macrodilution method. The class given is functional.
A short description of series [8]: Cmax in cage fluid of Albino guiena pig at 12.5 mg/kg, ip after 12 hrs. Particulars: guinea pig. Also noted: dose 12.5 mg/kg, route intraperitoneal. The class given is ADME, organism-based, Cavia porcellus, Interstitial fluid.
Series [9] concerns Staphylococcus aureus. Put plainly: Antibacterial activity against 1 x10'6 to 5 x10^6 CFU/ml methicillin-resistant Staphylococcus aureus ATCC 43300 assessed as log decrease in bacterial count at MIC after 6 hrs by time kill study. The class given is functional. An outline of the steps:
as §1

Series [10] deals with Staphylococcus aureus. Nature of the series: Antibacterial activity against methicillin-resistant Staphylococcus aureus ATCC 43300 by macrodilution method. The format is functional. Summed up:
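Broth macrodilution MIC in Mueller-Hinton broth per CLSI. Inoculum 1 × 10^5 to 5 × 10^5 CFU/ml. Ten twofold drug dilutions, 18 h at 37°C without shaking. MIC is the lowest concentration with no visible growth. Triplicate.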

Series [11] has as its system Staphylococcus aureus. Nature of the series: Antibacterial activity against 1 x10'6 to 5 x10^6 CFU/ml methicillin-resistant Staphylococcus aureus ATCC 43300 assessed as bacterial regrowth after 24 hrs by time kill study. The format is functional, organism-based. An outline of the steps: as §1
Series [12] concerns Staphylococcus aureus. Put plainly: Antibacterial activity against methicillin-resistant Staphylococcus aureus ATCC 43300 infected in Albino guiena pig assessed as decrease in planktonic bacterial counts in cage fluid at 12.5 mg/kg measured on day 4 postinfection. The class given is functional. Summed up: (§3)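 Guinea pig subcutaneous cage model infected with 2 × 10^4 CFU MRSA. Intraperitoneal dosing every 12 h for 4 days, starting day 1. Cage-fluid CFU counted on day 1, day 4 (before last dose) and day 10. Δlog10 CFU/ml is day 4 or day 10 minus day 1. Quantification limit 1,000 CFU/ml; negatives set to 3 log10. Median and IQR.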

Series [13] relates to Staphylococcus aureus. Nature of the series: Antibacterial activity against methicillin-resistant Staphylococcus aureus ATCC 43300 infected in Albino guiena pig assessed as decrease in planktonic bacterial counts in cage fluid at 12.5 mg/kg after measured on day 10 postinfection. The format is functional. Summed up:
as §3

Series [14] relates to Staphylococcus aureus. Put plainly: Antibacterial activity against methicillin-resistant Staphylococcus aureus ATCC 43300 during stationary growth phase by macrodilution method. The format is functional.
Series [15] can be described thus: Tmax in cage fluid of Albino guiena pig at 12.5 mg/kg, ip. More on the design: dose 12.5 mg/kg, route intraperitoneal. The class given is ADME, organism-based, Cavia porcellus. To be noted: guinea pig.

In the case of `CO[C@H]1/C=C/O[C@@]2(C)Oc3c(C)c(O)c4c(O)c(c(/C=N/N5CCN(C)CC5)c(O)c4c3C2=O)NC(=O)/C(C)=C\C=C\[C@H](C)[C@H](O)[C@@H](C)[C@@H](O)[C@@H](C)[C@H](OC(C)=O)[C@@H]1C` [RIFAMPIN], the log10CFU/ml with Staphylococcus aureus [1] is given as 0.5; in the series with Staphylococcus aureus [9], 0.5; in the series on Staphylococcus aureus [12], 3.1; with Staphylococcus aureus [13], less than 3. Besides, the Activity in the series on Staphylococcus aureus [2] worked out at 94%; in the series with Staphylococcus aureus [3], 92%; with Staphylococcus aureus [4], 50%. The same compound had an exposure AUC(0-t) at 24 h in series [5] of 4600 ng·h/mL. Moreover, in [6], the concentration at 12 h came to 100 ng/mL. In addition, the figures for the MBC in the series on Staphylococcus aureus [7] and with Staphylococcus aureus [14] were 0.08 µg/mL (≈ 0.0972 µM) and 2.5 µg/mL (≈ 3.04 µM), respectively. The compound also displayed a Cmax in series [8] of 1000 ng/mL. Also, the MIC against Staphylococcus aureus [10] turned out to be 0.01 µg/mL (≈ 0.0122 µM). In the series on Staphylococcus aureus [11], the result was inactive. Moreover, the Tmax in series [15] is 2.1 h.
